“Also recorded” adds a separate entry of the source. Read-outs that look alike come from different tables or passages of the source. Marks after values point to notes of the source that are not given here.
Assays:
[1] = Study 1; type: in vivo, human; details: for Intracellular islatravir‐TP AUC0–168 h / Intracellular islatravir‐TP AUC0–∞ / Intracellular islatravir‐TP C168 h / Intracellular islatravir‐TP Cmax: PBMC, LS geometric mean (95% CI)
Procedure, shortened: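 PBMCs from healthy adults were collected up to ~336 h after single oral doses, fasted or after a high-fat meal (30 mg). Cells were lysed in methanol-containing solvent, protein-precipitated, and triphosphate was measured by ion-exchange LC-MS/MS (LLOQ 0.50 ng/ml; range 0.50–200.00 ng/ml). Concentrations were carryover-corrected when predose exceeded 5% of Cmax. Results are LS geometric means (95% CI) from a log-scale mixed model; fed/fasted ratios have 90% CI.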

[2] = cited from earlier work
[3] = type: in vivo, human; details: for Tmax: human, PBMCs, oral
Procedure, shortened: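 Healthy adults took weekly oral capsules (10, 30, 100 mg) for 3 weeks. PBMCs were collected up to ~336 h after the last dose and triphosphate was quantified by ion-exchange LC-MS/MS (LLOQ 0.50 ng/ml). Tmax is observed. […] LS means are given with 95% CI.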

[4] = system: HIV‐1; details: cited from earlier work
[5] = system: SIV; details: once‐weekly oral islatravir; cited from earlier work
[6] = Study 1; type: in vivo, human
Procedure, shortened: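 Fasted single oral-suspension doses, with 30 mg also given after a high-fat breakfast (55.6 g fat, 55 g carbohydrate, 31.1 g protein), 6 active and 2 placebo per panel. Plasma was sampled predose to ~96 h and analysed by protein precipitation and reversed-phase LC-MS/MS (LLOQ 1.00 ng/ml; range 1.00–1000.00 ng/ml). Log-transformed values went into a mixed model (treatment fixed, subject random), giving a fed/fasted geometric mean ratio with 90% CI.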

[7] = Study 1; type: in vivo, human; remark: listed apart in the source
Procedure, shortened: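 Double-blind, randomized, alternating-panel single-dose design: 3 panels of 8 (6 active, 2 placebo) received an oral suspension or the vehicle as placebo. Assessments were vital signs, 12-lead ECGs, and hematology and blood chemistry at prespecified times. Adverse events were recorded from consent through 21 days after treatment ended. Placebo recipients were pooled. Participants were adults 18–60 y, BMI ≤32 kg/m2, men or women of nonchildbearing potential.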

[8] = system: SIV; details: weekly oral islatravir; cited from earlier work
[9] = Study 2 safety and tolerability; type: in vivo, human
Procedure, shortened: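 Double-blind, randomized, serial-panel multiple-dose design: 3 panels of 8 (6 active, 2 placebo) took capsules once weekly for 3 weeks, at least 10 days between panels. Assessments were vital signs, 12-lead ECGs, and hematology and blood chemistry at prespecified times. Adverse events were monitored from consent through 21 days after the last dose. Placebo data were pooled. Participants were adults 18–60 y, BMI ≤32 kg/m2, without HIV.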

[10] = Study 2; type: in vivo, human; details: for Accumulation ratio: week 3 / week 1, plasma islatravir AUC0–168 h / Accumulation ratio: week 3 / week 1, plasma islatravir Cmax: LS mean difference (90% CI); for AUC(0-t): Plasma islatravir AUC0–168 h; for AUC(0-t) / Cmax: LS mean (95% CI); for Cmax: Plasma islatravir Cmax
Procedure, shortened: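 Capsules of 10, 30 or 100 mg were given once weekly for 3 weeks, fasted (6 active, 2 placebo per panel). Plasma was sampled predose to ~168 h after dosing and measured by reversed-phase LC-MS/MS after protein precipitation (LLOQ 1.00 ng/ml). […] Week 3/week 1 ratios are back-transformed with 90% CI.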

[11] = Study 2, 10 mg once weekly, Week 1, LS mean (95% CI)
[12] = Study 2, 10 mg once weekly, Week 3, LS mean (95% CI)
[13] = Study 2, 30 mg once weekly, Week 1, LS mean (95% CI)
[14] = Study 2, 30 mg once weekly, Week 3, LS mean (95% CI)
[15] = Study 2, 100 mg once weekly, Week 1, LS mean (95% CI)
[16] = Study 2, 100 mg once weekly, Week 3, LS mean (95% CI)
[17] = up to 100 mg once weekly for 3 weeks
[18] = human, plasma, oral, 100 mg, Study 2, 100 mg once weekly, Week 1
[19] = human, plasma, oral, 100 mg, Study 2, 100 mg once weekly, Week 3

C#C[C@]1(COP(=O)(O)OP(=O)(O)OP(=O)(O)O)O[C@@H](n2cnc3c(N)nc(F)nc32)C[C@@H]1O [islatravir‐TP, 4'‐Ethynyl‐2‐fluoro‐2'‐deoxyadenosine triphosphate]
effect of food on islatravir‐TP AUC, Cmax, and C168 ([1]; 30 mg with a high‐fat meal): largely unchanged; also recorded: did not affect | posterior probability that the true mean intracellular islatravir‐TP C168 h is greater than 0.53 pmol/10^6 cells ([1]; doses of 15 mg and above): greater than 99% | Intracellular islatravir‐TP AUC0–168 h ([1]; single oral 5 mg fasted): 91.6 (73.5–114) h*pmol/10^6cells | Intracellular islatravir‐TP AUC0–∞ ([1]; single oral 5 mg fasted): 162 (120–217) h*pmol/10^6cells | Intracellular islatravir‐TP C168 h ([1]; single oral 5 mg fasted): 0.29 (0.19–0.45) pmol/10^6 cells | Intracellular islatravir‐TP Cmax ([1]; single oral 5 mg fasted): 1.06 (0.83–1.37) pmol/10^6cells | Intracellular islatravir‐TP AUC0–168 h ([1]; single oral 15 mg fasted): 341 (274–425) h*pmol/10^6cells | Intracellular islatravir‐TP AUC0–∞ ([1]; single oral 15 mg fasted): 670 (499–900) h*pmol/10^6cells | Intracellular islatravir‐TP C168 h ([1]; single oral 15 mg fasted): 1.24 (0.80–1.92) pmol/10^6 cells | Intracellular islatravir‐TP Cmax ([1]; single oral 15 mg fasted): 3.65 (2.85–4.69) pmol/10^6cells | Intracellular islatravir‐TP AUC0–168 h ([1]; single oral 30 mg fasted): 871 (700–1080) h*pmol/10^6cells | Intracellular islatravir‐TP AUC0–∞ ([1]; single oral 30 mg fasted): 1420 (1060–1900) h*pmol/10^6cells | Intracellular islatravir‐TP C168 h ([1]; single oral 30 mg fasted): 2.76 (1.78–4.29) pmol/10^6 cells | Intracellular islatravir‐TP Cmax ([1]; single oral 30 mg fasted): 8.21 (6.39–10.50) pmol/10^6cells | Intracellular islatravir‐TP Cmax ([1]; single oral 30 mg fed): 7.85 (6.11–10.1) pmol/10^6cells | Intracellular islatravir‐TP AUC0–∞ ([1]; single oral 30 mg fed, N = 4): 1370 (975–1920) ^g h*pmol/10^6cells | Intracellular islatravir‐TP AUC0–168 h ([1]; single oral 30 mg fed, N = 5): 660 (520–838) ^f h*pmol/10^6cells | Intracellular islatravir‐TP C168 h ([1]; single oral 30 mg fed, N = 5): 2.71 (1.67–4.40) ^f pmol/10^6 cells | Intracellular islatravir‐TP AUC0–168 h ([1]; single oral 100 mg fasted): 1260 (1010–1560) h*pmol/10^6cells | Intracellular islatravir‐TP AUC0–∞ ([1]; single oral 100 mg fasted): 2480 (1850–3330) h*pmol/10^6cells | Intracellular islatravir‐TP C168 h ([1]; single oral 100 mg fasted): 4.79 (3.09–7.43) pmol/10^6 cells | Intracellular islatravir‐TP Cmax ([1]; single oral 100 mg fasted): 13.8 (10.7–17.7) pmol/10^6cells | Intracellular islatravir‐TP AUC0–168 h ([1]; single oral 200 mg fasted): 3100 (2490–3860) h*pmol/10^6cells | Intracellular islatravir‐TP AUC0–∞ ([1]; single oral 200 mg fasted): 5180 (3850–6960) h*pmol/10^6cells | Intracellular islatravir‐TP C168 h ([1]; single oral 200 mg fasted): 7.73 (4.98–12.0) pmol/10^6 cells | Intracellular islatravir‐TP Cmax ([1]; single oral 200 mg fasted): 38.4 (29.9–49.3) pmol/10^6cells | Intracellular islatravir‐TP AUC0–168 h ([1]; single oral 400 mg fasted): 5300 (4260–6580) h*pmol/10^6cells | Intracellular islatravir‐TP AUC0–∞ ([1]; single oral 400 mg fasted): 9320 (6950–12500) h*pmol/10^6cells | Intracellular islatravir‐TP C168 h ([1]; single oral 400 mg fasted): 18.3 (11.8–28.4) pmol/10^6 cells | Intracellular islatravir‐TP Cmax ([1]; single oral 400 mg fasted): 63.6 (49.6–81.6) pmol/10^6cells | intracellular persistence of islatravir‐TP ([2]; preclinically): > 72 h | Islatravir‐TP AUC0–168 h [3, 11]: 341 (256, 454) h*pmol/10^6 cells | Islatravir‐TP Cmax [3, 11]: 3.79 (2.68, 5.34) pmol/10^6 cells | Islatravir‐TP AUC0–168 h [3, 12]: 476 (357, 634) h*pmol/10^6 cells | Islatravir‐TP Cmax [3, 12]: 6.38 (4.52, 9.00) pmol/10^6 cells | Islatravir‐TP AUC0–168 h [3, 13]: 1160 (872, 1550) h*pmol/10^6 cells | Islatravir‐TP Cmax [3, 13]: 13.2 (9.34, 18.6) pmol/10^6 cells | Islatravir‐TP AUC0–168 h [3, 14]: 1570 (1180, 2100) h*pmol/10^6 cells | Islatravir‐TP Cmax [3, 14]: 19.6 (13.9, 27.7) pmol/10^6 cells | Islatravir‐TP AUC0–168 h [3, 15]: 3150 (2370, 4200) h*pmol/10^6 cells | Islatravir‐TP C168 [3, 15]: 13.5 (10.4, 17.6) pmol/10^6 cells | Islatravir‐TP Cmax [3, 15]: 31.3 (22.2, 44.2) pmol/10^6 cells | Islatravir‐TP AUC0–168 h [3, 16]: 4740 (3560, 6320) h*pmol/10^6 cells | Islatravir‐TP Cmax [3, 16]: 46.7 (33.1, 65.9) pmol/10^6 cells | islatravir‐TP C168 h versus pharmacokinetic target ([3]; Study 2, after the first weekly dose at all dose levels, posterior probability calculation): > 0.53 pmol/10^6 cells | accumulation of intracellular islatravir‐TP ([3]; Study 2, multiple weekly doses of 30 and 100 mg): modest degree of accumulation | accumulation of intracellular islatravir‐TP ([3]; Study 2, multiple weekly doses of 30 and 100 mg, listed as islatravir‐triphosphate): modest degree | accumulation of intracellular islatravir‐TP ([3]; Study 2, weekly administration): ~1.5 fold | Tmax ([3]; 10 mg): 48 h | Tmax ([3]; 30 mg): 9 h | Tmax ([3]; 100 mg): 18 h

C#C[C@]1(CO)O[C@@H](n2cnc3c(N)nc(F)nc32)C[C@@H]1O [islatravir, 4'‐Ethynyl‐2‐fluoro‐2'‐deoxyadenosine]
tolerability ([4]; phase 1b single dose): generally well‐tolerated | suppression of HIV‐1 RNA ([4]; single oral doses as low as 0.5 mg, day 7): greater than 1.0 log | duration of declines in SIV RNA [5]: at least 7 days | time of peak plasma concentrations postdose ([2]; rhesus macaque, enteral administration): ~ 90 min | decrease in plasma islatravir Cmax with a high‐fat meal ([6]; 30 mg fed vs fasted): 49% | increase in plasma islatravir AUC0–∞ with a high‐fat meal ([6]; 30 mg fed vs fasted): 10% | food effect on pharmacokinetics ([6]; 30 mg with a high‐fat meal): no meaningful food effect | Tmax ([6]; human, plasma, po, median time to maximum plasma concentration (Tmax), fasted state, single oral doses): 0.5 h | adverse events considered related to islatravir [7]: none | changes in clinical laboratory values, vital signs, or ECG safety parameter values [7]: No clinically meaningful relationships | intensity of adverse events [7]: mild to moderate | total nonserious adverse events [7]: 30 | serious adverse events ([7]; single doses up to 400 mg): no serious adverse events | tolerability ([7]; single oral doses up to 400 mg): generally well‐tolerated | protection from infection [8]: protected | changes in clinical laboratory values, vital signs, or ECG safety parameter values [9]: No clinically meaningful relationships | intensity of adverse events [9]: mild to moderate | total nonserious adverse events [9]: 12 | serious adverse events [9, 17]: no serious adverse events | tolerability [9, 17]: generally well‐tolerated | Accumulation ratio: week 3 / week 1, plasma islatravir AUC0–168 h ([10]; Study 2, 10 mg once weekly): 1.22 (1.08, 1.36) h*μmol/L | Accumulation ratio: week 3 / week 1, plasma islatravir Cmax ([10]; Study 2, 10 mg once weekly): 1.25 (0.82, 1.92) nmol/L | Accumulation ratio: week 3 / week 1, plasma islatravir AUC0–168 h ([10]; Study 2, 30 mg once weekly): 1.22 (1.09, 1.37) h*μmol/L | Accumulation ratio: week 3 / week 1, plasma islatravir Cmax ([10]; Study 2, 30 mg once weekly): 0.99 (0.64, 1.51) nmol/L | Accumulation ratio: week 3 / week 1, plasma islatravir AUC0–168 h ([10]; Study 2, 100 mg once weekly): 1.25 (1.11, 1.40) h*μmol/L | Accumulation ratio: week 3 / week 1, plasma islatravir Cmax ([10]; Study 2, 100 mg once weekly): 1.26 (0.82, 1.93) nmol/L | accumulation of islatravir in plasma ([10]; Study 2, once‐weekly dosing for 3 weeks): little to no accumulation; also recorded: minimal accumulation | concentration at 48 h ([10]; human, plasma, oral, 10 mg): < 1 ng/mL | concentration at 96 h ([10]; human, plasma, oral, 10 mg): < 1 ng/mL | half-life ([10]; human, plasma, oral, 10 mg): 16.5 h | half-life ([10]; human, plasma, oral, 30 mg): 74.2 h | half-life ([10]; human, plasma, oral, 100 mg): 87.1 h | AUC(0-t) [10, 18]: 9.62 µM·h | AUC(0-t) [10, 19]: 12 µM·h | Cmax [10, 18]: 1470 nM | Cmax [10, 19]: 1850 nM

Reference: article PMC8504818 (Clinical and Translational Science, 2021)
